From ChEMBL document CHEMBL4257441, “Protection effect of intracellular melanin from Lachnum YM156 and Haikunshenxi capsule combination on adenine-induced chronic renal failure in mice” (Medchemcomm, 2017)
Activity calls are given as the source filed them. No cut-off for these calls is given here.

How the values were obtained:
[1] = test system: Mus musculus; assay: Protective effect against adenine-induced chronic renal failure in ig dosed Kunming mouse assessed as increase in nephridial SOD levels administered as qd for 4 successive weeks with haikunshenxi capsule by hydroxylamine method; format: functional, organism-based
How it was run: (§1)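 Male Kunming mice (20 ± 5 g) given dietary adenine to induce CRF, then dosed orally at 100 or 200 mg kg–1, with or without Haikunshenxi capsule; n = 10 per group. Kidney homogenate assayed for SOD and CAT (U mg–1 protein), GSH-Px (U L–1), GSH (mg g–1 protein) and MDA (nmol mL–1).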

[2] = test system: Mus musculus; assay: Protective effect against adenine-induced chronic renal failure in Kunming mouse assessed as nephridial iNOS levels at 200 mg/kg, ig qd administered for 4 successive weeks (reference value: 1.98 +/- 0.12 U/mg); format: functional
[3] = test system: Mus musculus; assay: Protective effect against adenine-induced chronic renal failure in Kunming mouse assessed as weight growth rate at 100 mg/kg, ig qd administered for 4 successive weeks measured 24 hrs post last dose (reference value: 32.42 +/- 1.43%); format: functional
How it was run: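 Male Kunming mice (20 ± 5 g) were housed on a 12 h light/dark cycle at 18–20 °C. Chronic renal failure was induced by long-term dietary adenine. The melanin was given orally at 100 or 200 mg kg–1, alone or with Haikunshenxi capsule as positive drug, with ten mice per group. Weight growth rate (%) and kidney index (mg g–1) were recorded.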

[4] = test system: Mus musculus; assay: Protective effect against adenine-induced chronic renal failure in Kunming mouse assessed as nephridial IL-6 levels at 200 mg/kg, ig qd administered for 4 successive weeks (reference value: 20.85 +/- 0.11 pg/ml); format: functional
[5] = test system: Mus musculus; assay: Protective effect against adenine-induced chronic renal failure in ig dosed Kunming mouse assessed as decrease in nephridial TNF-alpha levels administered as qd for 4 successive weeks with haikunshenxi capsule; format: functional, organism-based
How it was run: (§2)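 CRF model made by chronic dietary adenine in male Kunming mice (20 ± 5 g); oral dosing at 100 or 200 mg kg–1, alone or with Haikunshenxi capsule; ten mice per group. Kidney tissue TNF-α, IL-1β and IL-6 measured as pg per mg protein, and iNOS activity as U mg–1 protein.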

[6] = test system: Mus musculus; assay: Protective effect against adenine-induced chronic renal failure in Kunming mouse assessed as weight growth rate at 200 mg/kg, ig qd administered for 4 successive weeks with haikunshenxi capsule measured 24 hrs post last dose (reference value: 32.42 +/- 1.43%); format: functional
How it was run: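 Male Kunming mice (20 ± 5 g) kept on a 12 h light/dark cycle at 18–20 °C on a standard diet. CRF induced by chronic dietary adenine. Test material given orally at 100 or 200 mg kg–1, alone or with Haikunshenxi capsule, alongside normal, model and capsule-only groups; ten mice per group. Weight growth rate recorded in %, kidney index in mg g–1.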

[7] = test system: Mus musculus; assay: Protective effect against adenine-induced chronic renal failure in Kunming mouse assessed as reduction in interstitial fibrosis in kidney at 200 mg/kg, ig qd administered for 4 successive weeks by haematoxylin and eosin dye-based optical microscopic method; format: functional, organism-based
How it was run: (§3)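 Kidneys were taken from male Kunming mice given an adenine diet plus oral melanin (100 or 200 mg kg–1), with or without Haikunshenxi capsule, ten per group. Histological sections were examined at 400× for glomeruli, tubules, adenine crystals, tubular atrophy and interstitial fibrosis.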

[8] = test system: Mus musculus; assay: Protective effect against adenine-induced chronic renal failure in Kunming mouse assessed as nephridial SOD levels at 100 mg/kg, ig qd administered for 4 successive weeks by hydroxylamine method (reference value: 30.45 +/- 1.12 U/mg); format: functional
[9] = test system: Mus musculus; assay: Protective effect against adenine-induced chronic renal failure in Kunming mouse assessed as nephridial SOD levels at 200 mg/kg, ig qd administered for 4 successive weeks with haikunshenxi capsule by hydroxylamine method (reference value: 30.45 +/- 1.12 U/mg); format: functional
[10] = test system: Mus musculus; assay: Protective effect against adenine-induced chronic renal failure in Kunming mouse assessed as reduction in interstitial fibrosis at 200 mg/kg, ig qd administered for 4 successive weeks with haikunshenxi capsule by haematoxylin and eosin dye-based optical microscopic method; format: functional, organism-based; how it was run: as §3
[11] = test system: Mus musculus; assay: Protective effect against adenine-induced chronic renal failure in Kunming mouse assessed as appearance of complete kidney tubules at 100 mg/kg, ig qd administered for 4 successive weeks by haematoxylin and eosin dye-based optical microscopic method; format: functional, organism-based; how it was run: as §3
[12] = test system: Mus musculus; assay: Protective effect against adenine-induced chronic renal failure in ig dosed Kunming mouse assessed as increase in nephridial SOD levels administered as qd for 4 successive weeks by hydroxylamine method; format: functional, organism-based; how it was run: as §1
[13] = test system: Mus musculus; assay: Protective effect against adenine-induced chronic renal failure in ig dosed Kunming mouse assessed as increase in total protein levels in serum administered as qd for 4 successive weeks with haikunshenxi capsule by coomassie brilliant blue method; format: functional, organism-based
How it was run: (§4)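 Adenine-fed CRF model in male Kunming mice (20 ± 5 g) housed at 18–20 °C on a 12 h light/dark cycle. Oral dosing at 100 or 200 mg kg–1, with or without Haikunshenxi capsule; ten mice per group. Serum creatinine, BUN, total protein and albumin measured, each group compared with the model group.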

[14] = test system: Mus musculus; assay: Protective effect against adenine-induced chronic renal failure in Kunming mouse assessed as nephridial iNOS levels at 100 mg/kg, ig qd administered for 4 successive weeks with haikunshenxi capsule (reference value: 1.98 +/- 0.12 U/mg); format: functional
[15] = test system: Mus musculus; assay: Protective effect against adenine-induced chronic renal failure in Kunming mouse assessed as nephridial IL-1beta levels at 100 mg/kg, ig qd administered for 4 successive weeks with haikunshenxi capsule (reference value: 18.34 +/- 0.25 pg/ml); format: functional
[16] = test system: Mus musculus; assay: Protective effect against adenine-induced chronic renal failure in Kunming mouse assessed as reduction in number of adenine crystals at 200 mg/kg, ig qd administered for 4 successive weeks with haikunshenxi capsule by haematoxylin and eosin dye-based optical microscopic method; format: functional, organism-based; how it was run: as §3
[17] = test system: Mus musculus; assay: Protective effect against adenine-induced chronic renal failure in Kunming mouse assessed as nephridial CAT levels at 100 mg/kg, ig qd administered for 4 successive weeks with haikunshenxi capsule by visible spectrometry method (reference value: 44.13 +/- 1.25 U/mg); format: functional
[18] = test system: Mus musculus; assay: Protective effect against adenine-induced chronic renal failure in ig dosed Kunming mouse assessed as decrease in nephridial IL-6 levels administered as qd for 4 successive weeks with haikunshenxi capsule; format: functional, organism-based; how it was run: as §2
[19] = test system: Mus musculus; assay: Protective effect against adenine-induced chronic renal failure in ig dosed Kunming mouse assessed as increase in albumin levels in serum administered as qd for 4 successive weeks with haikunshenxi capsule by bromocresol green colorimetric method; format: functional, organism-based; how it was run: as §4
[20] = test system: Mus musculus; assay: Protective effect against adenine-induced chronic renal failure in Kunming mouse assessed as nephridial GSH levels at 100 mg/kg, ig qd administered for 4 successive weeks by colorimetric method (reference value: 3.05 +/- 0.11 mg/g); format: functional
[21] = test system: Mus musculus; assay: Protective effect against adenine-induced chronic renal failure in ig dosed Kunming mouse assessed as decrease in nephridial iNOS levels administered as qd for 4 successive weeks; format: functional, organism-based; how it was run: as §2
[22] = test system: Mus musculus; assay: Protective effect against adenine-induced chronic renal failure in ig dosed Kunming mouse assessed as decrease in blood urea nitrogen levels in serum administered as qd for 4 successive weeks with haikunshenxi capsule by diacetyl oxime method; format: functional, organism-based; how it was run: as §4
[23] = test system: Mus musculus; assay: Protective effect against adenine-induced chronic renal failure in ig dosed Kunming mouse assessed as decrease in blood urea nitrogen levels in serum administered as qd for 4 successive weeks by diacetyl oxime method; format: functional, organism-based; how it was run: as §4

## Cc1c(=O)c(=O)c2c3c[nH]c4c(C)c(=O)c(=O)c(c5c[nH]c1c52)c43
[1]
  Activity: Dose-dependent effect
[2]
  Activity: 1.64 U/mg
[3]
  Activity: 50.12%
[4]
  Activity: 14.16 pg/mL
[5]
  Activity: Dose-dependent effect
[6]
  Activity: 56.64%
[7]
  Activity: Active
[8]
  Activity: 32.32 U/mg
[9]
  Activity: 48.58 U/mg
[10]
  Activity: Active
[11]
  Activity: Active
[12]
  Activity: Dose-dependent effect
[13]
  Activity: Dose-dependent effect
[14]
  Activity: 0.79 U/mg
[15]
  Activity: 14.51 pg/mL
[16]
  Activity: Active
[17]
  Activity: 74.25 U/mg
[18]
  Activity: Dose-dependent effect
[19]
  Activity: Dose-dependent effect
[20]
  Activity: 4.19 mg/g
[21]
  Activity: Dose-dependent effect
[22]
  Activity: Dose-dependent effect
[23]
  Activity: Dose-dependent effect
